Reference: PubChem BioAssay
Records with an inconclusive call do not appear.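 Rule for the calls, unless noted: active = RAM network inhibition above 8.4% in each of two replicates, 3 SD over the compound average; inconclusive = above 8.4% inhibition in only one replicate; inactive = 8.4% inhibition or less in each replicate.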

How the values were obtained:
[1] = OD615 S. cerevisiae growth inhibition, permissive medium, pilot counter-assay, permissive growth control for S. cerevisiae lifespan shortening project (AID 705;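 active = growth inhibition above 25% in both replicates, a cutoff set 3 SD above the mean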); conditions: OD615, 24 h, at 10 µM, hits give high values
How it was run: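 System: Engineered DeaD yeast | Buffer or medium: SC raffinose/galactose permissive medium | Doses: 10 µM single dose, 0.25% DMSO | Times: 24 h exposure, 30 °C | Measured by: OD615 turbidity read | Read-out: Yeast growth inhibition indicated by reduced 24 h OD615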

[2] = Restrictive medium S. cerevisiae growth inhibition, OD615, pilot screen of yeast lifespan reduction project, restrictive growth control (AID 706;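 active = growth inhibition above a set limit, 3 SD over mean compound inhibition, in both replicates, cut at about 43% in these data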;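 note: modified DeaD lifespan yeast strain shifted to restrictive glucose medium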); conditions: OD615, 48 h, at 10 µM, hits give high values
How it was run: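 Assay system: engineered S. cerevisiae DeaD strain; Buffer or medium: CSMM-D glucose medium; Dosing: 10 µM compound, 0.25% DMSO; Times: cell pre-growth 4 h, compound exposure 48 h, 30 °C; Detection: absorbance (optical density) measured at 615 nm.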

[3] = viability gain of MRP-1-high H69AR cells under doxorubicin, pilot screen, MRP-1 activator project, CellTiter-Glo, duplicate (AID 807;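 active = viability increase at or above a cutoff of the median across tested compounds plus 3 SD, cut at about 8.5% in these data, passing the limit was not always enough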;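 note: compound pretreatment 18-22 h then 72 h combined with doxorubicin; 0% = doxorubicin alone and 100% = vehicle without doxorubicin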); conditions: H69AR viability with doxorubicin, CellTiter-Glo luminescence; at 10 µM; hits give high values
[4] = growth suppression of beta-catenin knockout HCT116, pilot screen, human colon tumor cells (AID 823;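 active = cell viability at or below a set limit in both duplicate runs, the limit being the all-compound median minus 4 SD, cut at about 23% in these data, passing the limit was not always enough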;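 note: 0% = wells killed by 20 µM Hyamine and 100% = untreated DMSO cell wells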); conditions: CellTiter-Glo, 60 h, at 10 µM, hits give low values
[5] = growth suppression of PTEN-deleted HCT116, pilot screen, cell-based, HCT116 clonal line, CellTiter-Glo (AID 824;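 active = viability at or below 27.92% in each of two runs, the all-compound median minus 4 SD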;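 note: 0% = 20 µM Hyamine control and 100% = vehicle cell control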); conditions: 60 h, at 10 µM, hits give low values
[6] = inhibitors of the yeast RAM network, pilot screen, dse1pr::URA3 reporter, 5-FOA selection (AID 869;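 active = inhibition over a set limit, the all-compound mean plus 3 SD, in both replicate runs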;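 note: 0% = DMSO wells with no growth and 100% = 10 µM 1-NA-PP1 with full growth; RAM network block rescues cells from 5-FOA so hits raise OD615 growth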); conditions: S. cerevisiae dse1pr::URA3 5-FOA growth, OD615, 2 d; at 10 µM; hits give high values; strain carries analog-sensitive mutant Cbk1 kinase
[7] = RAM signaling pathway blockade in yeast – S. cerevisiae, Pdr1DBD-CYC8 efflux-inhibited sensitized strain, primary screen (AID 1298);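 note: 0% = DMSO untreated cells without growth and 100% = 10 µM 1-NA-PP1 full growth; higher means more yeast growth rescued from 5-FOA killing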; conditions: S. cerevisiae cbk1-as DSE1-URA3 strain, 5-FOA growth OD615, 2 d; at 50 µM; hits give high values

CC(=O)C1C(c2ccc(Cl)cc2)NC(=O)NC1(O)C(F)(F)F (configuration not stated)
inactive: growth inhibition [1] -9.25% | growth inhibition [2] -12% | viability increase [3] -0.16% | viability [4] 103% | viability [5] 101% | inhibition [6] 0.825% | RAM network inhibition [7] 3.45%

COc1ccc(C)cc1NC(=O)C1CCCN(S(=O)(=O)c2c(C)noc2/C=C/N(C)C)C1 (configuration not stated)
inactive: growth inhibition [1] -4.98% | growth inhibition [2] 3.38% | viability increase [3] -0.74% | viability [4] 102% | viability [5] 100% | inhibition [6] -0.18% | RAM network inhibition [7] 4.58%

O=C(Cn1c(-c2cncs2)nc2ccccc21)NCCc1ccccc1
inactive: growth inhibition [1] -6.77% | growth inhibition [2] -8.58% | viability increase [3] -2.77% | viability [4] 99.6% | viability [5] 92.7% | inhibition [6] 1.25% | RAM network inhibition [7] 4.43%

COc1ccc(N(C)C(=O)c2ccc3snnc3c2)cc1
inactive: growth inhibition [1] 4.09% | growth inhibition [2] -8.11% | viability increase [3] -1.56% | viability [4] 105% | viability [5] 94.3% | inhibition [6] 2.6% | RAM network inhibition [7] 0.05%

O=C1CCCC2=C1C(c1cn(-c3ccccc3)nc1-c1cccs1)c1c([nH]c(=O)[nH]c1=O)N2 (configuration not stated)
inactive: growth inhibition [1] -11.2% | growth inhibition [2] -27.7% | viability increase [3] 1.36% | viability [4] 106% | viability [5] 99.1% | inhibition [6] 0.32% | RAM network inhibition [7] 2.19%

CCCn1nc(NC(=O)CC(C)C)c2cc3ccccc3nc21
inactive: growth inhibition [1] -14.6% | growth inhibition [2] -11.4% | viability increase [3] -5.27% | viability [4] 87.5% | viability [5] 87.3% | inhibition [6] 2.49% | RAM network inhibition [7] 3.01%

CCCC(=O)NCCCc1nc2ccccc2n1C(C)C
inactive: growth inhibition [1] -18.1% | growth inhibition [2] -23.6% | viability increase [3] 1.18% | viability [4] 102% | viability [5] 96.2% | inhibition [6] 1.66% | RAM network inhibition [7] 3.95%

CN(C(=O)c1ccccc1C(=O)c1ccccc1)C1CCS(=O)(=O)C1 (configuration not stated)
inactive: growth inhibition [1] -8.28% | growth inhibition [2] 3.21% | viability increase [3] -1.54% | viability [4] 96.6% | viability [5] 95.4% | inhibition [6] -0.06% | RAM network inhibition [7] 1.85%

CN(C)c1ccc(S(=O)(=O)c2ccc(Cl)cc2)cc1
inactive: growth inhibition [1] 2.13% | growth inhibition [2] 16.1% | viability increase [3] -1.11% | viability [4] 103% | viability [5] 100% | inhibition [6] 1.79% | RAM network inhibition [7] 5.79%

CCOC(=O)C1CCN(S(=O)(=O)c2ccc3c4c(cccc24)C(=O)N3)CC1
inactive: growth inhibition [1] -4.42% | growth inhibition [2] -7.67% | viability increase [3] -3.39% | viability [4] 96.5% | viability [5] 85.7% | inhibition [6] 1.76% | RAM network inhibition [7] 2.83%

COCCN1C(=O)c2oc3ccccc3c(=O)c2C1c1ccc(O)c(OC)c1 (configuration not stated)
inactive: growth inhibition [1] -9.35% | growth inhibition [2] -0.41% | viability increase [3] -3.27% | viability [4] 97.5% | viability [5] 93.2% | inhibition [6] 0.49% | RAM network inhibition [7] 8.37%

O=C(CC1Oc2ccccc2NC1=O)NCCc1ccccc1 (configuration not stated)
inactive: growth inhibition [1] -0.525% | growth inhibition [2] 0.925% | viability increase [3] 0.98% | viability [4] 107% | viability [5] 105% | inhibition [6] 2.94% | RAM network inhibition [7] 9.58%

O=C(O)c1ccc(Cl)c2c1C1C=CCC1C(c1ccccn1)N2 (configuration not stated)
inactive: growth inhibition [1] -7.86% | growth inhibition [2] 8.06% | viability increase [3] -2.57% | viability [4] 98.3% | viability [5] 94.6% | inhibition [6] 2.31% | RAM network inhibition [7] 1.25%

COc1ccc(CNC(=O)CS(=O)Cc2nc(-c3ccc(C)cc3)oc2C)cc1 (configuration not stated)
inactive: growth inhibition [1] -5.34% | growth inhibition [2] 0.735% | viability increase [3] -2.44% | viability [4] 86.9% | viability [5] 93.4% | inhibition [6] 1.39% | RAM network inhibition [7] 5.95%

Nc1c(C(=O)Nc2ccc(Cl)cc2)oc2ccccc12
inactive: growth inhibition [1] -21% | growth inhibition [2] -20.9% | viability increase [3] -4.54% | viability [4] 75.3% | viability [5] 72.9% | inhibition [6] 2.38% | RAM network inhibition [7] 2.51%

COc1ccccc1-n1c(=O)[nH]c2c(C(N)=O)nc(C3CCCCC3)nc21
inactive: growth inhibition [1] -7.19% | growth inhibition [2] -5.21% | viability increase [3] -3.33% | viability [4] 94.7% | viability [5] 77.5% | inhibition [6] 1.55% | RAM network inhibition [7] 2.69%

CCCc1nc(N)c(C#N)c(-c2cccnc2)c1CC
inactive: growth inhibition [1] -6.48% | growth inhibition [2] -4.83% | viability increase [3] -4.91% | viability [4] 90.8% | viability [5] 84.7% | inhibition [6] 0.805% | RAM network inhibition [7] 3.69%

Cc1ccccc1N1C(=O)c2sc3nc4c(c(=O)n3c2C1=O)CCC4
inactive: growth inhibition [1] 4.62% | growth inhibition [2] 25.2% | viability increase [3] -4.72% | viability [4] 97% | viability [5] 96.8% | inhibition [6] 1.5% | RAM network inhibition [7] 2.56%

COc1c(Cl)cc(-c2noc(C)c2C(=O)NC(C)C)cc1Cl
inactive: growth inhibition [1] -17.1% | growth inhibition [2] -15.9% | viability increase [3] 0.34% | viability [4] 98.1% | viability [5] 96.4% | inhibition [6] 1.33% | RAM network inhibition [7] 2.37%

COc1cccc(C2c3c(oc4ccc(F)cc4c3=O)C(=O)N2CCCN2CCOCC2)c1 (configuration not stated)
inactive: growth inhibition [1] -9.58% | growth inhibition [2] -6.59% | viability increase [3] -1.59% | viability [4] 105% | viability [5] 105% | inhibition [6] 1.25% | RAM network inhibition [7] 4.33%

COc1cccc(C2NC(=O)NC(C)=C2C(=O)Nc2ccc(C)cc2)c1 (configuration not stated)
inactive: growth inhibition [1] -9.18% | growth inhibition [2] -12% | viability increase [3] 1.54% | viability [4] 106% | viability [5] 97.6% | inhibition [6] 0.285% | RAM network inhibition [7] 3.39%

CC(C)=C1SC(N2CCN(Cc3ccccc3)CC2)=NC1=O
inactive: growth inhibition [1] -6.78% | growth inhibition [2] -0.855% | viability increase [3] -2.86% | viability [4] 94.9% | viability [5] 97.5% | inhibition [6] 0.52% | RAM network inhibition [7] 4.6%

CCOc1ccc(-c2nnc(-c3ccco3)o2)cc1
inactive: growth inhibition [1] -1.61% | growth inhibition [2] 5.67% | viability increase [3] 1.72% | viability [4] 94.5% | viability [5] 101% | inhibition [6] 0.695% | RAM network inhibition [7] 2.38%

COc1cc(OC)c(Cl)cc1N
inactive: growth inhibition [1] -8.61% | growth inhibition [2] -16.7% | viability increase [3] -2.54% | viability [4] 98% | viability [5] 95.7% | inhibition [6] 1.47% | RAM network inhibition [7] 2.8%

CC(NC(=O)C1CCC1)c1ccc2c(c1)OCO2 (configuration not stated)
inactive: growth inhibition [1] -10% | growth inhibition [2] -5.42% | viability increase [3] -2.08% | viability [4] 97.5% | viability [5] 91.7% | inhibition [6] 1.67% | RAM network inhibition [7] 0.83%

O=C(Nc1ccccn1)c1cccc(S(=O)(=O)N2CCOCC2)c1
inactive: growth inhibition [1] 6.61% | growth inhibition [2] -0.23% | viability increase [3] -1.53% | viability [4] 102% | viability [5] 98.3% | inhibition [6] 1.09% | RAM network inhibition [7] 2.13%

Cc1ccc(S(=O)(=O)N2CCCC2C(=O)Nc2nccs2)cc1 (configuration not stated)
inactive: growth inhibition [1] -15.2% | growth inhibition [2] -6.25% | viability increase [3] -1.37% | viability [4] 97% | viability [5] 98.6% | inhibition [6] -0.275% | RAM network inhibition [7] 4.76%

COc1cc(-c2nnc(COc3ccc4cc(Br)ccc4c3)o2)cc(OC)c1OC
inactive: growth inhibition [1] -10.6% | growth inhibition [2] -8.51% | viability increase [3] 0.27% | viability [4] 62.9% | viability [5] 46.7% | inhibition [6] 0.505% | RAM network inhibition [7] 3.67%

CC1(C(=O)NCc2cccnc2)CCC(=O)N1CCc1ccccc1 (configuration not stated)
inactive: growth inhibition [1] 4.98% | growth inhibition [2] 3.93% | viability increase [3] -0.87% | viability [4] 97% | viability [5] 102% | inhibition [6] 2.94% | RAM network inhibition [7] 2.65%

c1csc(Cc2nc3ccccc3[nH]2)c1
inactive: growth inhibition [1] -8.51% | growth inhibition [2] -11.8% | viability increase [3] 0.14% | viability [4] 97.8% | viability [5] 100% | inhibition [6] 2.71% | RAM network inhibition [7] -0.01%

O=P(/C(=N/O)Sc1ccccc1)(N1CCOCC1)N1CCOCC1
inactive: growth inhibition [1] -7.6% | growth inhibition [2] 1.87% | viability increase [3] -4.88% | viability [4] 90% | viability [5] 97% | inhibition [6] 0.62% | RAM network inhibition [7] 4.34%

CCOc1ccc(-n2c(SCC(=O)NCc3ccco3)nc3c(c2=O)SCC3)cc1
inactive: growth inhibition [1] -21.1% | growth inhibition [2] -19.1% | viability increase [3] -3.31% | viability [4] 95.2% | viability [5] 98.4% | inhibition [6] 3.37% | RAM network inhibition [7] 7.34%

CCSc1nnc(NC(=O)c2cc3c(s2)CCCC3)s1
inactive: growth inhibition [1] -3.65% | growth inhibition [2] -0.425% | viability increase [3] -1.67% | viability [4] 54.3% | viability [5] 60.2% | inhibition [6] 2% | RAM network inhibition [7] -1.29%

O=C(CCCN1C(=O)CSc2ncccc21)N1CCN(Cc2ccccc2)CC1
inactive: growth inhibition [1] -1.92% | growth inhibition [2] -2.68% | viability increase [3] -2.06% | viability [4] 92.4% | viability [5] 91.7% | inhibition [6] 2.33% | RAM network inhibition [7] 2.55%

Cc1sc2nc(CSc3nnc(Cc4cccs4)n3C3CCCCC3)[nH]c(=O)c2c1C
inactive: growth inhibition [1] 10.9% | growth inhibition [2] 27.6% | viability increase [3] 3.27% | viability [4] 92.8% | viability [5] 90% | inhibition [6] 3.25% | RAM network inhibition [7] 4.25%

C=CCOc1ccc(/C=C/C(C)=N\O)cc1
inactive: growth inhibition [1] 3.48% | growth inhibition [2] 7.77% | viability increase [3] -3.27% | viability [4] 93.2% | viability [5] 96.3% | inhibition [6] 1.11% | RAM network inhibition [7] 9.15%
